# Source: PubChem BioAssay (Broad Institute)
# IDH1 R132H inh: IDH1 R132H (human) inhibition. hit rate 0.18% among 70,000. O75874. IDH1 R132H reductase, diaphorase/resazurin fluorescence, 60 min. inhibition, % at 10 µM; in the data active = inhibition above about 34%; inconclusive = no clear call, values can overlap the other calls; inactive = below about 11%;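 note: 0% = DMSO and 100% = no enzyme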
# Target sequence (O75874 whole entry R132H): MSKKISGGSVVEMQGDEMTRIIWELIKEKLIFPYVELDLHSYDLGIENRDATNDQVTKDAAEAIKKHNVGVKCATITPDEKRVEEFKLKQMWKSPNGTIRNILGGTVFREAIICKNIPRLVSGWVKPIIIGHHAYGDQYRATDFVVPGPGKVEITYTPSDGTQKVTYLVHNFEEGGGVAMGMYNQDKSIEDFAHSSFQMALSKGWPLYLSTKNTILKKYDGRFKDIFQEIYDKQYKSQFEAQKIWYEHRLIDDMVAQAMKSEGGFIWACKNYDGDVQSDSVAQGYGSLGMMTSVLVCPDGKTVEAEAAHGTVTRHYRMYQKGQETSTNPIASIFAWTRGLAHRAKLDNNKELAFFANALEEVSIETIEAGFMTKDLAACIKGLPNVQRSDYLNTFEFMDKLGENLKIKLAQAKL
# KDM4C inh: KDM4C (human) demethylase inhibition | Q9H3R0 | GST-KDM4C 2-372, H3K9me3 peptide, LANCE TR-FRET | inhibition, % at 12.5 µM | hit rate 0.15% among 96,000 | AID 720574;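 active = mean replicate inhibition above about 25%, with at least 55% of replicates also reaching it, limit read from the data, passing the limit was not always enough; inconclusive = only one of those two conditions met; inactive = neither condition met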
#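 Test system – GST-tagged GASC-1 (JMJD2C) catalytic fragment, aa 2-372 · Medium – HEPES buffer, pH 7.5, plus ascorbate · Reagent – H3K9me3 peptide with Fe(II)/2OG · Compound – one test concentration per compound · Timing – 30 min reaction, 60 min detection, RT · Technique – TR-FRET with Eu antibody and ULight streptavidin, EDTA stop · Read-out basis – inhibition from TR-FRET ratio decrease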
# * hit, by the source's call; ? = inconclusive; nt = not tested or not shown; ! = repeats disagree. Rows were chosen to be rich in hits. Some 0.19% of all compounds tested hit in one or more screens of this group.
SMILES,IDH1 R132H inh,KDM4C inh
Cc1ccc(S(=O)(=O)N[C@H]2CC[C@H](CCNC(=O)C3CCCCC3)O[C@H]2CO)cc1,66.9*,71.6*
COc1ccc2c3c(n(C)c2c1)[C@H](CO)N(C(=O)Nc1ccc(F)cc1)CC31CN(C(=O)c2ccccc2F)C1,nt,-0.2
Cc1ccc2nc(-c3cccnc3)cc(C(=O)NCc3cnn(C)c3)c2c1,-0.1,nt
COc1ccc(CN(C)C[C@@H]2OCCCC[C@@H](C)Oc3ccc(NC(=O)Nc4c(C)noc4C)cc3C(=O)N([C@@H](C)CO)C[C@@H]2C)cc1,3.4,1.0
CCCNC(=O)N(C)C[C@H]1Oc2ncc(-c3ccc(OC)cc3)cc2C(=O)N([C@H](C)CO)C[C@@H]1C,nt,6.7
O=C(OCC1OC(Oc2ccc(O)cc2COC(=O)C2(O)C(O)CCC(=O)C2O)C(O)C(O)C1O)c1ccccc1 (centres undefined),36.1*,nt
O=S(=O)(Nc1ccc(Cl)cn1)c1cccc(S(=O)(=O)c2ccccc2)c1,0.3,nt
O=S(=O)(Nc1cccnc1)c1cccc(S(=O)(=O)c2ccc(Cl)c(Cl)c2)c1,46.7*,nt
O=C(CN1CCOCC1)NCC[C@H]1CC[C@H](NC(=O)c2ccc3c(c2)OCO3)[C@H](CO)O1,61.4*,49.7*
CCCNC(=O)[C@H]1[C@H](CO)[C@H]2Cn3c(ccc(-c4ccccc4F)c3=O)[C@H]2N1C(=O)CC,nt,-0.5
N#Cc1cccc(-c2ccc(C3[C@@H]4CN(C(=O)c5ccncc5)C[C@H]3N4)cc2)c1 (some centres undefined),nt,0.4
O=C(CCCCCC(=O)N/N=C/c1ccc(O)cc1O)NO,-0.2,nt
Cc1cc(C)c(C#N)c(SCC(O)CS(=O)(=O)c2ccc(C(C)(C)C)cc2)n1 (centres undefined),0.3,nt
COc1ccccc1C(=O)Nc1ccc2c(c1)OC[C@H](C)NC[C@@H](C)[C@H](OC)CN(C)C2=O,0.1,-1.5
COc1ccc(C2CC(=O)Oc3cc(O)cc(O)c32)cc1 (centres undefined),0.1,nt
CO[C@H]1CN(C)C(=O)c2ccc(NS(=O)(=O)c3ccc(Cl)cc3)cc2OC[C@@H](C)NC[C@H]1C,93.4*,79.9*
CC(C)NC(=O)N[C@H]1CC[C@H](CCNC(=O)C2CCC2)O[C@H]1CO,0.4,26.5*
O=C(C[C@H]1C=C[C@H](NC(=O)NC2CCCC2)[C@@H](CO)O1)NCc1ccc(F)cc1,0.4,1.2
O=C(O)C[C@H]1CC[C@@H](NC(=O)Nc2ccccc2)[C@H](CO)O1,0.0,1.3
CO[C@@H]1CN(C)C(=O)c2ccc(NS(=O)(=O)c3ccc(Cl)cc3)cc2OC[C@H](C)NC[C@H]1C,0.2,-0.7
CN(C)C(=O)C[C@@H]1C[C@H]2c3cc(NC(=O)C4CCC4)ccc3O[C@H]2[C@H](CO)O1,51.6*,35.8*
C/C=C/c1ccc2c(c1)O[C@H](CN(C)C(=O)C1CCC1)[C@H](C)CN([C@@H](C)CO)S2(=O)=O,nt,-0.8
CCCNC(=O)Nc1ccc2c(c1)OC[C@H](C)N(C(=O)C1CCC1)C[C@@H](C)[C@@H](OC)CN(C)C2=O,-0.2,0.0
CNc1ccccc1C(=O)OC1OC(C)C(O)C(O)C1O (centres undefined),-0.3,nt
O=C(CCCCCCC(=O)Nc1ccccc1O)N/N=C/c1cc(O)ccc1Br,-0.4,nt
SMILES,IDH1 R132H inh,KDM4C inh
O=C(CCCCCC(=O)Nc1ccccc1O)N/N=C\c1cc(O)ccc1O,49.8*,nt
CC(C)(C)c1ccc(S(=O)(=O)/C=C/C#N)cc1,82.4*,nt
N#Cc1ccc(-c2ccc(C3[C@@H]4CN(C(=O)c5ccncc5)C[C@H]3N4)cc2)cc1 (some centres undefined),nt,38.5*!
C[C@@H]1CCCCO[C@@H](CN(C)C(=O)CCC(F)(F)F)[C@@H](C)CN([C@H](C)CO)C(=O)c2cc(NC(=O)c3ccccc3)ccc2O1,nt,1.7
CC(C)NC(=O)N[C@@H]1CC[C@H](CCNC(=O)C2CCC2)O[C@@H]1CO,0.2,-1.7
O=C(C[C@@H]1CC[C@@H]2[C@H](COC[C@H](O)CN2S(=O)(=O)c2cccc(Cl)c2)O1)NCc1ccncn1,nt,-1.1
C[C@@H]1CN([C@@H](C)CO)C(=O)Cc2cc(NC(=O)C3CC3)ccc2O[C@H]1CN(C)Cc1ccc(C(F)(F)F)cc1,0.5,4.7
CN(C)C(=O)C[C@H]1C[C@@H]2c3cc(NC(=O)C4CCC4)ccc3O[C@@H]2[C@@H](CO)O1,2.0,3.4
C(=C\c1ccc(C2[C@H]3CNC[C@@H]2N3Cc2nccs2)cc1)/c1ccccc1 (some centres undefined),nt,13.6
OC[C@H]1[C@H](c2ccc(C#CC3CCCC3)cc2)[C@H]2CN(CCC(F)(F)F)CCCCN21,nt,0.7
CCOC(=O)c1c(NC(=O)CSc2nc(C)cc(C(F)(F)F)c2C#N)sc2c1CCCC2,0.1,nt
Cc1ccc(S(=O)(=O)NCC[C@@H]2CC[C@@H](NC(=O)c3cccc(F)c3)[C@@H](CO)O2)cc1,-0.5,0.3
CN(C)C(=O)C[C@H]1C[C@@H]2c3cc(NC(=O)Nc4ccccc4)ccc3O[C@@H]2[C@H](CO)O1,0.0,2.9
O=C(O[C@H]1[C@H](Oc2ccccc2COC(=O)C2(O)C=CCCC2=O)O[C@H](CO)[C@@H](O)[C@@H]1O)c1ccccc1 (some centres undefined),0.2,nt
Cc1ccc(S(=O)(=O)NCC[C@H]2CC[C@@H](NC(=O)c3cccc(F)c3)[C@@H](CO)O2)cc1,0.9,44.4*
C[C@H](CO)N1C[C@H](C)[C@@H](CN(C)S(=O)(=O)c2ccc(Cl)cc2)OCc2cn(nn2)CCCC1=O,2.5,1.0
CCC(=O)Nc1ccc2c(c1)C(=O)N(C)C[C@@H](OC)[C@@H](C)CN(Cc1cncnc1)[C@H](C)CO2,0.1,-0.5
N#C[C@@H]1[C@H](c2ccccc2C2=CCCC2)[C@@H](CO)N1C(=O)C1CCCC1,nt,1.7
CN(C)C(=O)C[C@@H]1C[C@@H]2c3cc(NC(=O)Nc4ccccc4)ccc3O[C@@H]2[C@@H](CO)O1,73.4*,31.7*
COC(=O)[C@H]1[C@H]2C[C@H]3c4[nH]c5ccccc5c4CCN3C[C@H]2CC[C@@H]1O,-0.1,nt
CCCNC(=O)Nc1ccc2c(c1)OC[C@@H](C)N(C(=O)C1CCC1)C[C@@H](C)[C@@H](OC)CN(C)C2=O,84.7*,61.6*
COc1ccccc1C(=O)Nc1ccc2c(c1)OC[C@H](C)NC[C@@H](C)[C@@H](OC)CN(C)C2=O,?,68.1*
O=C1Oc2cc(O)cc(O)c2[C@@H](c2ccc(O)cc2)[C@H]1[C@H]1C(=O)Oc2cc(O)cc(O)c2[C@H]1c1ccc(O)cc1,51.6*,nt
O=C(CCCCCC(=O)N/N=C/c1cc(O)ccc1O)NO,68.8*,nt
Cc1ccc(S(=O)(=O)N[C@@H]2CC[C@@H](CCNC(=O)C3CCCCC3)O[C@@H]2CO)cc1,-0.2,-0.1
CC(/C=C/C(=O)NO)=C\c1ccccc1OC[C@@H]1[C@H]2C[C@H]3c4[nH]c5ccccc5c4CCN3C[C@@H]2CC[C@@H]1O,73.9*,nt
COc1ccc(-c2cnc3c(c2)C(=O)N([C@H](C)CO)C[C@H](C)[C@H](CN(C)Cc2ccc4c(c2)OCO4)O3)cc1,-0.9,nt
O=C(CN1CCOCC1)NCC[C@@H]1CC[C@H](NC(=O)c2ccc3c(c2)OCO3)[C@H](CO)O1,0.0,-0.7
